Laboratory results from ChEMBL document CHEMBL2331117 (J Med Chem, 2013).

Assays:
Cytochrome P450 3A4 = Cytochrome P450 3A4 (Homo sapiens, UniProt P08684); experiment: Inhibition of CYP3A4 (unknown origin); assay type: ADME
Mus musculus [1] = experiment: In vivo inhibition of mTORC1-mediated phosphorylation of p70S6K at […] in human PC3 cells xenografted into athymic nude mouse at 100 mg/kg, po after 4 hrs by Western blotting analysis relative to control; assay type: functional; conditions: PC-3, 4 h
Method in brief: (§1)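 PC-3 cells grown in DMEM with 20% FBS were implanted subcutaneously at 3 × 10^6 cells in ice-cold HBSS into the hindflank of 5−8 week old male nude mice. At tumor size 200−500 mg, mice received a single oral dose of 100 mg/kg. Plasma and tumors were collected at 1, 4, 8, 16, 24 and 32 h. Tumor lysates from each group (n = 5) were pooled. Phospho-proteins were quantified by Western blot and normalized to α-tubulin.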

Mus musculus [2] = experiment: In vivo inhibition of mTORC1-mediated phosphorylation of pS6 at (serine 240/244) in human PC3 cells xenografted into athymic nude mouse at 100 mg/kg, po after 1 hr by Western blotting analysis relative to control; assay type: functional; conditions: PC-3, 1 h; method in brief: as §1
[3] = Plasma concentration in athymic mouse plasma xenografted with human MCF7 cells at 100 mg/kg, po after 16 hrs; assay type: ADME, organism-based; design: dose 100 mg/kg, route oral
Method in brief: (§2)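 MCF-7 cells (5 × 10^6, in 50% cold HBSS/50% growth-factor-reduced matrigel) were implanted subcutaneously in the hindflank of 5–8 week old female nude mice. At 40–150 mg tumour size, mice received a single oral dose of 100 mg/kg, and plasma was sampled at the listed times after dosing.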

[4] = Volume of distribution at steady state in athymic nude mouse at 10 mg/kg, iv; assay type: ADME, organism-based; design: dose 10 mg/kg, route intravenous; conditions: in vivo, read-out: Vdss
[5] = Plasma concentration in athymic mouse plasma xenografted with human MCF7 cells at 100 mg/kg, po after 1 hr; assay type: ADME, organism-based; design: dose 100 mg/kg, route oral; method in brief: as §2
[6] = Plasma concentration in athymic mouse plasma xenografted with human PC3 cells at 100 mg/kg, po after 16 hrs; assay type: ADME, organism-based, PC-3; design: dose 100 mg/kg, route oral
[7] = Drug uptake in tumor of athymic mouse xenografted with human MCF7 cells at 100 mg/kg, po after 16hrs; assay type: ADME, organism-based, Neoplasm; design: dose 100 mg/kg, route oral; conditions: read-out: Drug uptake
Mus musculus [8] = experiment: In vivo inhibition of mTORC2-mediated phosphorylation of AKT at serine 473 in human MCF7 cells xenografted into athymic nude mouse at 100 mg/kg, po after 24 hrs by Western blotting analysis relative to control; assay type: functional; conditions: MCF7, 24 h
Method in brief: (§3)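 MCF-7 cells (DMEM, 10% FBS) were implanted subcutaneously at 5 × 10^6 cells in 50% cold HBSS/50% growth-factor-reduced matrigel into the hindflank of 5−8 week old female nude mice. At tumor size 40−150 mg, mice received a single oral dose of 100 mg/kg. Tumor lysates were pooled per group. Phospho-AKT (S473, T308), p70S6K (T389), S6 (S240/244) and 4E-BP1 (T37/46) were measured by Western blot normalized to α-tubulin.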

[9] = Metabolic stability in human liver microsomes after 30 mins; assay type: ADME, Microsome; conditions: read-out: Stability
Mus musculus [10] = experiment: In vivo inhibition of mTORC2-mediated phosphorylation of AKT at […] in human MCF7 cells xenografted into athymic nude mouse at 100 mg/kg, po after 32 hrs by Western blotting analysis relative to control; assay type: functional; conditions: MCF7, 32 h; method in brief: as §3
Mus musculus [11] = experiment: In vivo inhibition of mTORC1-mediated phosphorylation of pS6 at (serine 240/244) in human MCF7 cells xenografted into athymic nude mouse at 100 mg/kg, po after 16 hrs by Western blotting analysis relative to control; assay type: functional; conditions: MCF7, 16 h; method in brief: as §3
[12] = Metabolic stability in rat liver microsomes after 30 mins; assay type: ADME, Microsome; conditions: read-out: Stability
[13] = biological target: DNA-dependent protein kinase catalytic subunit (Homo sapiens, UniProt P78527); experiment: Inhibition of DNA-PK (unknown origin)
DNA-dependent protein kinase catalytic subunit, sequence (P78527 whole entry): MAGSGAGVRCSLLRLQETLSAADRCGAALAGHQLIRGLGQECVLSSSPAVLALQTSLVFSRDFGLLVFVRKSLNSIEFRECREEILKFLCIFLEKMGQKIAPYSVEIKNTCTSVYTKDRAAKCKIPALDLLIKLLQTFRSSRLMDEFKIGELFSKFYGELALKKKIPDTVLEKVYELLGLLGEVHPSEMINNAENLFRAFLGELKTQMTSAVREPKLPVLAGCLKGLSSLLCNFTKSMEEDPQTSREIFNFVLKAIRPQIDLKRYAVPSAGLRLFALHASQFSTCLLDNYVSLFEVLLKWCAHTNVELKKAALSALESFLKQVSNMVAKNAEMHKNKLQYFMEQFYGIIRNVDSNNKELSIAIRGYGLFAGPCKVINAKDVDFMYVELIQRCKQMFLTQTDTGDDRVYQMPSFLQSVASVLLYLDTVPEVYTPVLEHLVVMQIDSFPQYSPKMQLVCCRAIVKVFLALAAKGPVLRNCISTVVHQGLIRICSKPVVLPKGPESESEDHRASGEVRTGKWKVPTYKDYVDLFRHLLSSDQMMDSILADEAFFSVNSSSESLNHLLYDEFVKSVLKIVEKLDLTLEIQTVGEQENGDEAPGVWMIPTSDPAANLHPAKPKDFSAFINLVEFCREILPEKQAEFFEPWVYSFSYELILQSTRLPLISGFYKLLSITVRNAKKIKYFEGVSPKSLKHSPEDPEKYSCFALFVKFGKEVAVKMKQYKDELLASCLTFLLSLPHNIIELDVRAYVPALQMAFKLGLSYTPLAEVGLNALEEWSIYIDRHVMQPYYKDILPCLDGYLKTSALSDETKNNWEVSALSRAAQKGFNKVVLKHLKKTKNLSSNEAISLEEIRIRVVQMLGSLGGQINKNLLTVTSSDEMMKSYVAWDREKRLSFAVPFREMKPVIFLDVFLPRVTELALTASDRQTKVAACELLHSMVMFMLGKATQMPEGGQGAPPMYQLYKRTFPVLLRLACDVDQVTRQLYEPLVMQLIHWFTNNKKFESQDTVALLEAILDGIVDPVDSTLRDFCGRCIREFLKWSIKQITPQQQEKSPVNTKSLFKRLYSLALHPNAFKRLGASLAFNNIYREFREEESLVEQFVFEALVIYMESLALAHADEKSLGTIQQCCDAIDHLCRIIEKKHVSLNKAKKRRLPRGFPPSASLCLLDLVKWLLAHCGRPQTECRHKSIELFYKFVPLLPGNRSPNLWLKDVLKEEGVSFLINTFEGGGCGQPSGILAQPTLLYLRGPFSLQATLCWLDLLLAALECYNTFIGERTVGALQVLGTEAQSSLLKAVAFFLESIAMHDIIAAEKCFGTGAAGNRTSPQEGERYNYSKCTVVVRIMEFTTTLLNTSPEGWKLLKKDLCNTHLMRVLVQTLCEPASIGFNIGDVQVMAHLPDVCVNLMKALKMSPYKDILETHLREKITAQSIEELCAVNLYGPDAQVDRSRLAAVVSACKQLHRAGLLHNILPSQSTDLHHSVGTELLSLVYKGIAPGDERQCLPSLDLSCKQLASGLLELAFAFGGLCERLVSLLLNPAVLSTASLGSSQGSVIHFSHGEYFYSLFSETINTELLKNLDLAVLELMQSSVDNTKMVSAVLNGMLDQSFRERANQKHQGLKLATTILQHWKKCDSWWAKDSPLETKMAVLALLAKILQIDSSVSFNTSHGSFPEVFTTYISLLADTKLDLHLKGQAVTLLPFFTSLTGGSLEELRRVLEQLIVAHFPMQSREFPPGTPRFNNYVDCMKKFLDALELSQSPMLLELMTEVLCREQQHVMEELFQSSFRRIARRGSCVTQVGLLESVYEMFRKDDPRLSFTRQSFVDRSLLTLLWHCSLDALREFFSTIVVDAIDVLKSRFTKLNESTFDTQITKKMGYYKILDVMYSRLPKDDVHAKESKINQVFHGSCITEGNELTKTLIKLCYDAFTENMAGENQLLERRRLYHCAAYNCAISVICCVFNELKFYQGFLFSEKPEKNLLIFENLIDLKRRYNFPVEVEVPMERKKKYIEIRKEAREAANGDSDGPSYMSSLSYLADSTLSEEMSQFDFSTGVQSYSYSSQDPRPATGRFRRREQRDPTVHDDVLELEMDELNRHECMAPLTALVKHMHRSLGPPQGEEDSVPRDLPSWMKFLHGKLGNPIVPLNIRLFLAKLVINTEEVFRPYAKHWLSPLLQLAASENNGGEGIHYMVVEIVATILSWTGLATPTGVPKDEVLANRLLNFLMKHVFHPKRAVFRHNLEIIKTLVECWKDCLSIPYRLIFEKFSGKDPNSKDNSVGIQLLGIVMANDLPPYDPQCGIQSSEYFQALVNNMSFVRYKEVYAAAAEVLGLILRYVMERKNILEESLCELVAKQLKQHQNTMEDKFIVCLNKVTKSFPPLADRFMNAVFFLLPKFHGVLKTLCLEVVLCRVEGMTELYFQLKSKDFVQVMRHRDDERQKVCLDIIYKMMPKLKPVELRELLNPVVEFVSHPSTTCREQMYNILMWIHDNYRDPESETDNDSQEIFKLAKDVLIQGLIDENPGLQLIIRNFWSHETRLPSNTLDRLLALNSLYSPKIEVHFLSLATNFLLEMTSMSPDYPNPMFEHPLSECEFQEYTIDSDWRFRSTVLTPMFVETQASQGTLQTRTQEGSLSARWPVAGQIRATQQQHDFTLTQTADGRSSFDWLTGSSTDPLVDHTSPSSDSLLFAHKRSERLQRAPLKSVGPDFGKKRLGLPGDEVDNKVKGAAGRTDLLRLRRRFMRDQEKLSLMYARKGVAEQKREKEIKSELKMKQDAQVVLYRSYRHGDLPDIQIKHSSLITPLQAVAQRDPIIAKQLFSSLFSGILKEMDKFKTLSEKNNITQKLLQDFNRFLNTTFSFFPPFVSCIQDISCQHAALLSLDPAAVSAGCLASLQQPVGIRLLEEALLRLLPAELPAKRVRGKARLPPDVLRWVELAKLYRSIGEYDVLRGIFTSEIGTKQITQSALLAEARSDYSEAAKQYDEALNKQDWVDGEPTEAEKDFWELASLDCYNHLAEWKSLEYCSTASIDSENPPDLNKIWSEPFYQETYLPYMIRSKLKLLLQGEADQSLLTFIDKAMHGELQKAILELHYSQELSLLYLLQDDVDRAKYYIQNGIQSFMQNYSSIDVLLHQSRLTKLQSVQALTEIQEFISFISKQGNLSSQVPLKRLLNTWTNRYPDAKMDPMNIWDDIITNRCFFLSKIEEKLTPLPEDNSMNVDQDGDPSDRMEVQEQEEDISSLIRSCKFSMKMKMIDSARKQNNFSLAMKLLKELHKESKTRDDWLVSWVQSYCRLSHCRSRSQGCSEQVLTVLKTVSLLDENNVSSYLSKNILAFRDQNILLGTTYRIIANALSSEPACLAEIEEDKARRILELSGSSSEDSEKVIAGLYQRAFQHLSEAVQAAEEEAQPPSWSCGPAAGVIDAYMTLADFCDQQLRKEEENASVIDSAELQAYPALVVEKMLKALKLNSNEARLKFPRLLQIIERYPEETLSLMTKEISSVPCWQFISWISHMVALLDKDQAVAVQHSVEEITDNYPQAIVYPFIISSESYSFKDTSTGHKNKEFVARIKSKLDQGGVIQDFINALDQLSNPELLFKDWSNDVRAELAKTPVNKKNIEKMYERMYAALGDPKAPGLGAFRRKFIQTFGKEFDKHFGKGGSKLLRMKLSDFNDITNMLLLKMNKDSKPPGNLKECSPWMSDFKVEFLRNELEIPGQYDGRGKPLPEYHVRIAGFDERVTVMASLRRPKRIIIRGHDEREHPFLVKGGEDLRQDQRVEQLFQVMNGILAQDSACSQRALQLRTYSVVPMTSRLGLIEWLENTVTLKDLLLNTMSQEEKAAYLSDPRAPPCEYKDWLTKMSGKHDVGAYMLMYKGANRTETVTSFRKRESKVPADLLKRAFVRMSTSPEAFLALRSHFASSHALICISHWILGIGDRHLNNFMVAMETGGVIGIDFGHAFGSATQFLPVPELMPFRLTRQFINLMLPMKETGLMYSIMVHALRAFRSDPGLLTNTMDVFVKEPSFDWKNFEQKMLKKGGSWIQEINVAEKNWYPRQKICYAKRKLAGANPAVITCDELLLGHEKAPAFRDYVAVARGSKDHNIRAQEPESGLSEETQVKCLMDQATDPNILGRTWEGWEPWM

Mus musculus [14] = experiment: In vivo inhibition of mTORC1-mediated phosphorylation of 4EBP1 at ([…]) in human MCF7 cells xenografted into athymic nude mouse at 100 mg/kg, po after 4 hrs by Western blotting analysis relative to control; assay type: functional; conditions: MCF7, 4 h; method in brief: as §3
Mus musculus [15] = experiment: Toxicity in athymic nude mouse assessed as body weight loss at 100 mg/kg, po relative to control; assay type: organism-based; design: dose 100 mg/kg, route oral; conditions: in vivo
Mus musculus [16] = experiment: In vivo inhibition of mTORC1-mediated phosphorylation of pS6 at (serine 240/244) in human PC3 cells xenografted into athymic nude mouse at 100 mg/kg, po after 32 hrs by Western blotting analysis relative to control; assay type: functional; conditions: PC-3, 32 h; method in brief: as §1
[17] = Plasma concentration in athymic mouse plasma xenografted with human PC3 cells at 100 mg/kg, po after 1 hr; assay type: ADME, organism-based, PC-3; design: dose 100 mg/kg, route oral
Mus musculus [18] = experiment: In vivo inhibition of mTORC2-mediated phosphorylation of AKT at serine 473 in human PC3 cells xenografted into athymic nude mouse at 100 mg/kg, po after 24 hrs by Western blotting analysis relative to control; assay type: functional; conditions: PC-3, 24 h; method in brief: as §1
Cytochrome P450 2D6 = Cytochrome P450 2D6 (Homo sapiens, UniProt P10635); experiment: Inhibition of CYP2D6 (unknown origin); assay type: ADME
Cytochrome P450 2D6, sequence (P10635 whole entry): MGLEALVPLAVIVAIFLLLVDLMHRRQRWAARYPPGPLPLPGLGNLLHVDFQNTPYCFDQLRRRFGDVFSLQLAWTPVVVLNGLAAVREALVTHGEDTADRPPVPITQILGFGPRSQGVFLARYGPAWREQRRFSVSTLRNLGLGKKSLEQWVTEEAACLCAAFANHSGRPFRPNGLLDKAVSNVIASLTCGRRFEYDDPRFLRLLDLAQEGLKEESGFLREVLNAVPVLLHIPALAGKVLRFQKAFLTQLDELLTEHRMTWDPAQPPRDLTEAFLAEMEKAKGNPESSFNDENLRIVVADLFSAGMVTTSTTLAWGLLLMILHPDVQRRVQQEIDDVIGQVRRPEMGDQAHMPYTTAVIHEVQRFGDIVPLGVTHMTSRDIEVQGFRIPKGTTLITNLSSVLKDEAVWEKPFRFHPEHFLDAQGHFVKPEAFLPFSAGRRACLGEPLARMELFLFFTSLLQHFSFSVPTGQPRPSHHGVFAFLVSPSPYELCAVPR

[19] = biological target: Dual specificity mitogen-activated protein kinase kinase 1 (Homo sapiens, UniProt Q02750); experiment: Inhibition of MEK1 (unknown origin)
[20] = Plasma concentration in athymic mouse plasma xenografted with human PC3 cells at 100 mg/kg, po after 8 hrs; assay type: ADME, organism-based, PC-3; design: dose 100 mg/kg, route oral
[21] = AUC (0 to infinity) in cynomolgus monkey at 3 mg/kg, iv; assay type: ADME, organism-based, Macaca fascicularis; design: time infinity, dose 3 mg/kg, route intravenous; conditions: plasma
Method in brief: (§4)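 Single-dose PK: female athymic nude mice (10 mg/kg), female CD rats and male beagle dogs (3 mg/kg), male cynomolgus monkeys (3 mg/kg), given iv and by oral gavage. Solution in EPW (5% ethanol/45% PEG400/water), with 1:2 HCl (m/m) for mouse, rat and dog and 1:1.5 HCl (m/m) for monkey. Plasma levels followed over 24 h.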

Mus musculus [22] = experiment: In vivo inhibition of mTORC2-mediated phosphorylation of AKT at […] in human MCF7 cells xenografted into athymic nude mouse at 100 mg/kg, po after 24 hrs by Western blotting analysis relative to control; assay type: functional; conditions: MCF7, 24 h; method in brief: as §3
[23] = Half life in CD rat at 3 mg/kg, iv; assay type: ADME, organism-based; design: dose 3 mg/kg, route intravenous; conditions: in vivo; method in brief: as §4
[24] = Drug uptake in tumor of athymic mouse xenografted with human PC3 cells at 100 mg/kg, po after 24 hrs; assay type: ADME, organism-based, Neoplasm, PC-3; design: dose 100 mg/kg, route oral; conditions: read-out: Drug uptake
Method in brief: (§5)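 PC-3 cells (3 × 10⁶, passages 10–14, in ice-cold HBSS) were implanted sc in 5–8 week old male nude mice. Tumors of 200–500 mg received a single oral 100 mg/kg dose. Plasma and tumor were collected at 1, 4, 8, 16, 24 and 32 h and homogenized in buffer. Lysates were pooled per group (n = 5), and phospho-proteins were measured by Western blot normalized to α-tubulin.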

[25] = Drug uptake in tumor of athymic mouse xenografted with human PC3 cells at 100 mg/kg, po after 1 hr; assay type: ADME, organism-based, Neoplasm, PC-3; design: dose 100 mg/kg, route oral; conditions: read-out: Drug uptake; method in brief: as §5
[26] = biological target: Phosphatidylinositol 4,5-bisphosphate 3-kinase catalytic subunit gamma isoform (Homo sapiens, UniProt P48736); experiment: Inhibition of PI3Kgamma (unknown origin)
[27] = biological target: Hepatocyte growth factor receptor (Homo sapiens, UniProt P08581); experiment: Inhibition of MET (unknown origin)
[28] = Plasma protein binding in human at 5 uM; assay type: ADME, cell-free; conditions: read-out: PPB (converted)

Cytochrome P450 3A4, sequence (P08684 whole entry): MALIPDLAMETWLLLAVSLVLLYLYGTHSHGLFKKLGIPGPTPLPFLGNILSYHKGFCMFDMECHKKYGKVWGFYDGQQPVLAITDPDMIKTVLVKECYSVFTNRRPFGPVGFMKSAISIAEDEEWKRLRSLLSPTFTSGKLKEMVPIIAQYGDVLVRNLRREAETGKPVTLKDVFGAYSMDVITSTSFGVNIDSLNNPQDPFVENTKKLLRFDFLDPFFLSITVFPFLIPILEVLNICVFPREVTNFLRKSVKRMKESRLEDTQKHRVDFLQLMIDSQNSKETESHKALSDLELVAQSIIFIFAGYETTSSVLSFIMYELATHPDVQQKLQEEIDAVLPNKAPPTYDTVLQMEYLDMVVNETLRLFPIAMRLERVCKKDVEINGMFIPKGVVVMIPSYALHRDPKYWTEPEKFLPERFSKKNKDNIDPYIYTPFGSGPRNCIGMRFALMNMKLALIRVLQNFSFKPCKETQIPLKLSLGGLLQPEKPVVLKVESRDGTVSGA

Cc1c(C(=O)N2CCOc3ccc(-c4ccc(N)nc4)cc3C2)ccc(S(C)(=O)=O)c1F
INH (Cytochrome P450 3A4): 24.6 µM
inhibition in vivo at 100 mg/kg (Mus musculus [1]): 95%
inhibition in vivo at 100 mg/kg (Mus musculus [2]): 88%
concentration at 16 h [3]: 2.08 µM
Vd [4]: 1.96 L/kg
concentration at 1 h [5]: 34.4 µM
concentration at 16 h [6]: 6.17 µM
concentration at 16 h [7]: 2.74 µM
inhibition in vivo at 100 mg/kg (Mus musculus [8]): -49%
remaining at 0.5 h [9]: 93%
inhibition in vivo at 100 mg/kg (Mus musculus [10]): 10%
inhibition in vivo at 100 mg/kg (Mus musculus [11]): 36%
remaining at 0.5 h [12]: 78%
IC50 [13]: 8.83 µM
inhibition in vivo at 100 mg/kg (Mus musculus [14]): 85%
Activity (Mus musculus [15]): 2.8%
inhibition in vivo at 100 mg/kg (Mus musculus [16]): -20%
concentration at 1 h [17]: 32.6 µM
inhibition in vivo at 100 mg/kg (Mus musculus [18]): 5%
INH (Cytochrome P450 2D6): > 20 µM
IC50 [19]: > 3.5 µM
concentration at 8 h [20]: 26.7 µM
AUC(0-inf) [21]: 1.31 µM·h
inhibition in vivo at 100 mg/kg (Mus musculus [22]): -39%
half-life [23]: 27 min
concentration at 24 h [24]: 0.11 µM
concentration at 1 h [25]: 28.8 µM
IC50 [26]: > 5 µM
IC50 [27]: > 3.5 µM
fraction unbound at 5 µM [28]: 0.14
